# Screens deposited in PubChem by several laboratories.
# TNAP inh noacc: inhibitors of human TNAP without phosphate acceptor. P05186. 0.26% of 200,000 active. purified TNAP, CDP-star luminescence, 30 min. AID 1012. inhibition, % at 20 µM;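 active means tissue-nonspecific alkaline phosphatase inhibition above about 50% at 20 µM in the single-dose screen, limit read from the data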;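 further: 0% = DMSO negative control and 100% = EDTA positive control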
# Target sequence (P05186 whole entry, looked up): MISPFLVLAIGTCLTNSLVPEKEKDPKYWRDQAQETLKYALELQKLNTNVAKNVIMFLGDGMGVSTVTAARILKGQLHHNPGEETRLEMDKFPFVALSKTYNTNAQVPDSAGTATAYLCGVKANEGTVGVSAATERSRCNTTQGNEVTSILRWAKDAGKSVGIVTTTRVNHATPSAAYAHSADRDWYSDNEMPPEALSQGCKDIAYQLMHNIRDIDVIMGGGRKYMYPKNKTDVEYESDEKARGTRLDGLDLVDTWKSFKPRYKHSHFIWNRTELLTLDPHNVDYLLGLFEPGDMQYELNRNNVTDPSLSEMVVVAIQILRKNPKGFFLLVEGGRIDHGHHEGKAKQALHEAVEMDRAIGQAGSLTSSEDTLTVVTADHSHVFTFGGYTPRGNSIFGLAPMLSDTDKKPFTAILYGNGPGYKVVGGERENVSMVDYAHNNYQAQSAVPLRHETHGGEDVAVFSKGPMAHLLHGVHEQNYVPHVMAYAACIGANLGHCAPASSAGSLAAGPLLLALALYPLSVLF
# RAM inhibit: yeast RAM network inhibition; S. cerevisiae dse1pr::URA3 reporter, 5-FOA growth OD615, 2 d; analog-sensitive cbk1-as2 kinase mutant strain; inhibition, % at 50 µM; 1.8% of 190,000 active;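 active means inhibition above a set limit, 3 SD over mean compound inhibition, cut at about 8.4% in these data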;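 further: 0% = DMSO-only wells with no growth and 100% = 10 µM 1-NA-PP1 full growth; inhibition rescues growth on 5-FOA so higher OD means more RAM inhibition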
# Yeast life ext: yeast lifespan extension; S. cerevisiae growth with nicotinamide, OD615; deaD strain in restrictive glucose medium; inhibition of the nicotinamide effect, % at 10 µM; 0.68% of 130,000 active; AID 775;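 active means inhibition above a set limit, placed 3 SD over the median of all compounds, cut at about 26% in these data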;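 further: 0% = nicotinamide-treated wells and 100% = cells grown without nicotinamide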
#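 System: DeaD-strain S. cerevisiae / Buffer or medium: CSMM-D, restrictive glucose (dextrose) synthetic minimal medium / Probe or stimulus: nicotinamide, 1.5 mM, co-present with compound / Compound: one concentration, 10 µM, DMSO 0.25% / Incubation: 48 h compound exposure at 30 °C, humidified / Technique: optical density (absorbance) at 615 nm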
# Yeast growth inh: chemicals that inhibit yeast BB579 growth in restrictive medium (lifespan-shortening candidates); S. cerevisiae BB579 growth, OD615, 48 h; inhibition, % at 10 µM; 0.51% of 140,000 active;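 active means inhibition above a set limit, 3 SD over the mean compound inhibition, cut at about 44% in these data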
#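 controls = amphotericin B 10 µg/mL, positive | assay system = DeaD yeast strain BB579 | schedule = 48 h compound exposure at 30 °C after 4 h preincubation | detection = OD615 turbidity measurement | medium = restrictive CSMM-D medium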
# TNAP inh hiacc: blocks human TNAP under high phosphate acceptor concentration; P05186; purified TNAP, CDP-star luminescence, 1 M DEA; inhibition, % at 20 µM; 0.03% of 200,000 active; AID 1135;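 active means over 50% inhibition of tissue-nonspecific alkaline phosphatase at 20 µM in the single-dose screen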;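 further: plate controls were DMSO wells for no effect and EDTA-quenched wells as full inhibition for full effect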
# TNAP act hiacc: increases human TNAP activity under high phosphate acceptor concentration. 200,000 tested, under 10 active. P05186. activation factor at 20 µM. purified TNAP, CDP-star luminescence, 1 M DEA, 30 min; active compounds read high; 0 = EDTA background, 1 = DMSO-only activity. AID 1136;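 active means activation factor at least 2 at 20 µM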
#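 Dosing: 20 µM single point. System: human TNAP. Amount: TNAP 1/800 final. Incubation: 30 min, room temperature. Read-out: TNAP activation factor scaled between EDTA and DMSO control wells. Signal: luminescence from CDP-star hydrolysis. Medium: 1 M DEA, pH 9.8, Mg2+, Zn2+. Control set: EDTA negative control, DMSO positive control.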
# * = called active by the depositor; / = no result shown. Rows were chosen to be rich in hits. Some 2.8% of all compounds tested hit in one or more screens of this group.
SMILES,TNAP inh noacc,RAM inhibit,Yeast life ext,Yeast growth inh,TNAP inh hiacc,TNAP act hiacc
CCOC(=O)C1=C(c2ccccc2)O/C(=C(/C#N)C(F)(F)F)S1,0.3,6.5,9.3,-40.9,-2.3,1
Cc1ccc(S(=O)(=O)N(C)CC(=O)OCC(=O)N2CCN(c3ccccc3)CC2)cc1,-13.3,8.7*,1.3,-19.6,-1.1,1
CNS(=O)(=O)c1ccc(C)c(S(=O)(=O)NC)c1,-8.7,1.2,4.8,-45.3,-6.8,1.1
O=C(N/N=C/C=C/c1ccco1)/C(=C/c1ccccc1)NC(=O)c1ccccc1,4.0,2.6,-3.7,-36.8,-2.4,1
Cc1nc2c(c(C)c1C#N)C(=O)c1ccccc1-2,-14.6,5.2,-6.6,64.0*,-2.4,1
CCN(CC)S(=O)(=O)c1ccc(OC)c(NC(=O)CSc2ccccc2)c1,-10.1,2.6,-2.7,-29.9,-7.4,1.1
Cc1ccc(NC(=O)/C(C#N)=C(\N)C(Cl)(Cl)Cl)nc1,-9.9,1.1,/,/,-3.0,1
O=C(Oc1ccc2c(-c3ccccc3)cc(=O)oc2c1)c1cccs1,-6.8,4.4,-6.8,-9.5,-2.7,1
COCc1cc(C)nc(OC)c1C(N)=O,-9.0,3.4,/,/,-1.2,1
Cc1cccc(C(=O)NC(=S)N2CCc3ccccc3C2)c1,-6.2,1.3,3.2,-66.4,-5.0,1.1
CCN1C(=O)/C(=C\c2ccc(F)cc2)N=C1SCC(=O)NCc1ccco1,-8.6,-0.3,2.4,-11.6,-6.3,1.1
CCC(C)n1cnc2c(c1=O)c1nc3ccccc3nc1n2Cc1ccc2c(c1)OCO2 (stereo unspecified),-1.8,10.4*,-0.7,-71.8,-2.6,1
COc1cccc(-c2nc3n(n2)C(c2ccc4c(c2)OCO4)C(C(N)=O)=C(C)N3)c1 (stereo unspecified),3.0,10.5*,-11.4,4.5,-6.9,1.1
CC1CC2(CC(C)(C(=O)CSc3n[nH]c(-c4ccccc4Cl)n3)OC2=O)C(=O)O1 (stereo unspecified),52.9*,2.5,-6.6,2.1,-3.4,1
CCn1c(=O)c(C(=O)NCc2ccc(OC)c(OC)c2)c(O)c2ccccc21,-7.3,4.3,-3.6,-50.7,-8.4,1.1
CN(Cc1cn(C)nc1-c1ccc(Oc2ccccc2)cc1)Cc1cnc2ccccn12,47.1,0.0,/,/,26.0,0.7
C=C(C)COc1ccc(-c2[nH]ncc2Oc2ccccc2OC)c(O)c1,2.5,4.5,-7.0,79.5*,-0.9,1
CC(C)(C)NC(=O)c1cc(-c2ccccc2)n[nH]1,92.4*,-0.1,/,/,0.2,1
Cc1cccc(-c2cc3nc(C)cc(NCCCN(C)C)n3n2)c1,53.1*,1.3,-9.8,10.0,-3.5,1
CC(C)CN=C(NS(=O)(=O)c1ccccc1)C(Cl)(Cl)Cl,-19.8,0.5,43.6*,-26.6,-0.6,1
O=C(COC(=O)c1c(Cl)ccc(Cl)c1Cl)NC1CCS(=O)(=O)C1 (stereo unspecified),-1.3,2.6,/,/,2.7,1
Cc1nn(C(C)(C)C)c(OC(=O)c2ccc(Br)o2)c1Sc1ccccc1,-7.9,11.3*,32.8*,-26.5,3.9,1
O=C(O)C1CC=CCC1C(=O)Nc1cccc([N+](=O)[O-])c1 (stereo unspecified),-7.8,9.6*,/,/,-3.5,1
COc1ccc(/C=C/C=C2\N=C(SC)SC2=O)cc1,24.8,10.8*,4.6,-47.2,3.0,1
Oc1ccc(-c2cccc(-c3ccc(O)cc3)n2)cc1,-4.2,0.1,-28.6,-24.6,-2.1,1
SMILES,TNAP inh noacc,RAM inhibit,Yeast life ext,Yeast growth inh,TNAP inh hiacc,TNAP act hiacc
CCN1/C(=C(\O)c2ccccc2)C(=O)c2ccccc2S1(=O)=O,-0.9,-2.0,-24.7,100.0*,-3.1,1
CC(=O)c1cnn(-c2ccccc2)c1C,-2.2,0.3,/,/,3.1,1
CC(C)CN(C)C(=O)CCc1nnc(Cc2cccc(C(F)(F)F)c2)o1,-7.7,0.5,/,/,-1.1,1
Cc1ccc(C(C(=O)NC2CCCC2)N(Cc2cccs2)C(=O)c2csnn2)o1 (stereo unspecified),/,0.6,/,-32.5,/,/
COc1ccc(C)cc1NC(=O)C(Sc1nnc(-c2ccncc2)n1-c1ccc(Cl)cc1)c1ccccc1 (stereo unspecified),13.0,4.7,0.6,-30.0,4.9,1
CCCCC/C(=N\NC(=O)Nc1ccccc1)c1ccccc1,-10.8,9.5*,/,/,-5.2,1.1
Cc1cc(C2C(=O)C(C(=O)c3ccc(Cl)cc3)C(=O)CC2(C)C)on1 (stereo unspecified),13.7,-0.7,11.6,-25.7,-1.0,1
Cc1ccccc1OCC(=O)N1N=C(C(F)(F)F)CC1(O)C(C)(C)C (stereo unspecified),-8.4,9.2*,/,-11.8,-2.5,1
O=C(C1CCCN1S(=O)(=O)c1ccc(Cl)c(Cl)c1)N1CCCCC1 (stereo unspecified),-2.4,2.1,4.4,-46.4,-3.8,1
Oc1ccc(N=Nc2n[nH]c(-c3ccc(Br)cc3)n2)cc1,74.9*,8.8*,3.4,-35.1,44.0,0.6
Cc1c(C(=O)Oc2cccc3ccccc23)cnn1-c1ccccc1,-5.3,8.6*,-5.0,-18.9,-1.1,1
O=C(CNC(=S)N(Cc1ccccc1)Cc1ccccc1F)NCCc1ccccc1,-22.7,11.4*,/,/,-9.5,1.1
CC(=O)c1c(C(C)=O)c(C)n(NC(=O)c2cccnc2)c1C,-4.0,0.1,45.8*,-42.7,-5.0,1.1
CCOc1cc(NC(=O)c2cccs2)c(OCC)cc1NC(=O)CCC(=O)NCC1CCCO1 (stereo unspecified),0.7,1.5,/,/,-1.1,1
CN(C)c1ccc(NS(=O)(=O)c2ccc(Cl)cc2)cc1,-39.7,0.5,0.4,-26.9,-1.2,1
COc1cc(/C(C)=N/NC(=O)c2ccc(CSc3nncn3C)cc2)cc(OC)c1OC,-9.0,2.6,/,/,-4.4,1
CCN1C(=O)CSc2ccc(C(=O)NC3CCCCC3)cc21,-16.1,8.7*,0.2,-27.4,-6.0,1.1
Cc1cc(NC(=O)CSc2nc(C3CCCCC3)nc3ccccc23)no1,-17.3,2.9,3.5,-47.2,-2.5,1
Cc1ccccc1NC(=S)c1nc2ccccc2[nH]1,-61.7,-1.3,-6.0,49.7*,-4.3,1
Oc1ccc(N=Nc2nc(-c3ccccc3)c(-c3ccccc3)[nH]2)cc1,49.3,8.8*,-3.3,-5.2,57.7*,0.4
O=c1cc(-c2ccccc2Cl)oc2ccc([N+](=O)[O-])c(O)c12,4.2,5.1,63.7*,-42.0,8.2,0.9
COc1ccc(NC(=O)/C(Cl)=C(/Cl)S(=O)Cc2ccccc2)cn1 (stereo unspecified),-9.4,0.8,53.1*,-57.8,-2.3,1
Cc1cc(NC(=O)C2CC2)ncc1NC(=O)C12CC3CC(CC(C3)C1)C2,-12.7,0.1,28.9*,-30.8,-5.5,1.1
